Source: ChEMBL document CHEMBL3576866, “Discovery of a Cyclic Boronic Acid β-Lactamase Inhibitor (RPX7009) with Utility vs Class A Serine Carbapenemases” (J Med Chem, 2015)
≈ marks a conversion by molar mass, not a printed value. One block for each compound: values may come before it. Calls of active or inactive are those of the source. The rule behind the calls is not given here.

Assays:
[1] = system: Escherichia coli; assay: microbe, parasite or virus in culture; details: EC1007
[2] = system: Klebsiella pneumoniae; assay: Antibacterial activity against Klebsiella pneumoniae KP1087 expressing KPC2/CTX-M-15/SHV-11/TEM-1 by broth microdilution method; type: functional
[3] = system: Klebsiella pneumoniae; assay: Antibacterial activity against Klebsiella pneumoniae KP1004 expressing KPC2/TEM1/SHV11 by broth microdilution method; type: functional
[4] = system: Klebsiella oxytoca; assay: Antibacterial activity against Klebsiella oxytoca KX1019 expressing KPC2/OXA2 by broth microdilution method; type: functional
[5] = system: Klebsiella pneumoniae; assay: Antibacterial activity against Klebsiella pneumoniae KP1088 expressing KPC3/SHV-11/TEM-1 by broth microdilution method; type: functional
[6] = system: Enterobacter cloacae; assay: Antibacterial activity against Enterobacter cloacae ECL1058 expressing KPC3/SHV-11/TEM-1 by broth microdilution method; type: functional
[7] = system: Klebsiella pneumoniae; assay: Antibacterial activity against Klebsiella pneumoniae KP1008 expressing KPC2 by broth microdilution method; type: functional
[8] = system: Klebsiella pneumoniae; assay: Antibacterial activity against Klebsiella pneumoniae KP1083 expressing KPC3/SHV-1/TEM-1 by broth microdilution method; type: functional
[9] = system: Klebsiella pneumoniae; assay: Antibacterial activity against Klebsiella pneumoniae KP1082 expressing KPC2/SHV-1 by broth microdilution method; type: functional
[10] = system: Klebsiella oxytoca; assay: Antibacterial activity against Klebsiella oxytoca KX1017 expressing KPC2/OXA2/SHV30 by broth microdilution method; type: functional
[11] = system: Klebsiella pneumoniae; assay: Antibacterial activity against Klebsiella pneumoniae KP1084 expressing KPC3/SHV-11/TEM-1 by broth microdilution method; type: functional
[12] = system: Escherichia coli; assay: microbe, parasite or virus in culture; details: EC1008
[13] = system: Klebsiella pneumoniae; assay: microbe, parasite or virus in culture; details: KP1005
[14] = system: Klebsiella pneumoniae; assay: microbe, parasite or virus in culture; details: KP1010
[15] = system: Klebsiella oxytoca; assay: microbe, parasite or virus in culture; details: KX1001
[16] = system: Escherichia coli; assay: microbe, parasite or virus in culture; details: EC1011
[17] = system: Klebsiella pneumoniae; assay: microbe, parasite or virus in culture; details: KP1009
[18] = system: Klebsiella aerogenes; assay: microbe, parasite or virus in culture; details: EA1028
[19] = system: Klebsiella pneumoniae; assay: microbe, parasite or virus in culture; details: KP1011
[20] = system: Escherichia coli; assay: microbe, parasite or virus in culture; details: EC1009
[21] = Competitive inhibition of Escherichia coli RTEM-1
[22] = Inhibition of Escherichia coli MV1183 TEM-1 using nitrocefin as substrate preincubated for 10 mins followed by substrate addition measured for 500 secs
[23] = target: Beta-lactamase (Klebsiella pneumoniae) (UniProt Q93LQ9); assay: Inhibition of Klebsiella pneumoniae KP1004 KPC 2 carbapenemase assessed as minimum concentration required to reduce biapenem MIC from […] ug/ml to 1 ug/mL by broth microdilution method
Chain of Beta-lactamase (Klebsiella pneumoniae) (Q93LQ9 as listed by the source): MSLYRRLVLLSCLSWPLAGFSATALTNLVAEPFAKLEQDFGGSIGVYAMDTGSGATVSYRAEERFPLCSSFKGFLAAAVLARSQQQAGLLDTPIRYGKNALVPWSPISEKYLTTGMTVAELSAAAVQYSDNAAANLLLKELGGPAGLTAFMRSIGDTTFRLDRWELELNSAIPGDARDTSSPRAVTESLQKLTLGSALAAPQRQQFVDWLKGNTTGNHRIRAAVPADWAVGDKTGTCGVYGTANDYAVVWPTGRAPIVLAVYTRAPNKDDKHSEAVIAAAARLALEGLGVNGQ

[24] = system: Klebsiella pneumoniae; assay: Antibacterial activity against Klebsiella pneumoniae KP1004 by broth microdilution method; type: functional, organism-based
[25] = system: Klebsiella pneumoniae; assay: Antibacterial activity against Klebsiella pneumoniae KP1074 in Swiss webster neutropenic mouse lung infection model assessed as change in log10 CFU in lung at 50 mg/kg, ip administered every 2 hrs starting at 2 hrs postinfection measured after 24 hrs relative to control; type: functional
Procedure, shortened: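 Swiss Webster mice made neutropenic with cyclophosphamide and infected intratracheally under isoflurane with KP1074. […] Lungs harvested 24 h after the start of treatment, homogenized and plated for CFU.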

[26] = Inhibition of Escherichia coli recombinant SHV-12 assessed as substrate nitrocefin degradation preincubated for 10 mins followed by substrate addition measured every 10 secs for 10 mins by spectrophotometric analysis
Procedure, shortened: (§1)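 β-Lactamases purified from overexpressing recombinant E. coli. Enzyme preincubated with inhibitor at varying concentrations for 10 min at room temperature in 50 mM Na phosphate pH 7.0, 0.1 mg/mL BSA. Then 50 μM nitrocefin (final) added and cleavage read at 490 nm every 10 s for 10 min. Ki derived by the Waley method.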

[27] = Inhibition of Escherichia coli recombinant CTX-M-15 assessed as substrate nitrocefin degradation preincubated for 10 mins followed by substrate addition measured every 10 secs for 10 mins by spectrophotometric analysis
Procedure, shortened: as §1

[28] = Inhibition of Escherichia coli recombinant CMY-2 assessed as substrate nitrocefin degradation preincubated for 10 mins followed by substrate addition measured every 10 secs for 10 mins by spectrophotometric analysis
Procedure, shortened: as §1

[29] = Inhibition of Escherichia coli recombinant KPC-2 assessed as substrate nitrocefin degradation preincubated for 10 mins followed by substrate addition measured every 10 secs for 10 mins by spectrophotometric analysis
Procedure, shortened: as §1

[30] = Inhibition of Escherichia coli recombinant P99 assessed as substrate nitrocefin degradation preincubated for 10 mins followed by substrate addition measured every 10 secs for 10 mins by spectrophotometric analysis
Procedure, shortened: as §1

[31] = Inhibition of Escherichia coli recombinant TEM-10 assessed as substrate nitrocefin degradation preincubated for 10 mins followed by substrate addition measured every 10 secs for 10 mins by spectrophotometric analysis
Procedure, shortened: as §1

[32] = system: Klebsiella pneumoniae; assay: Antibacterial activity against Klebsiella pneumoniae KP1074 in Swiss webster neutropenic mouse lung infection model assessed as change in log10 CFU in lung at 100 mg/kg, ip administered every 2 hrs starting at 2 hrs postinfection measured after 24 hrs relative to control; type: functional
Procedure, shortened: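 Neutropenic (cyclophosphamide) Swiss Webster mice infected intratracheally under isoflurane anesthesia with K. pneumoniae KP1074. […] Lungs removed 24 h after start of treatment, homogenized and plated for bacterial counts (CFU).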

MEC [23]: 0.3 µg/mL
Compound: CC(=O)N[C@H]1CC[C@@H](CC(=O)O)OB1O
Activity [24]: inactive

MEC [23]: 0.3 µg/mL
Compound: NCCSCC(=O)N[C@H]1CC[C@@H](CC(=O)O)OB1O
Activity [24]: inactive

MEC [23]: 0.04 µg/mL
Compound: Nc1cc(CC(=O)N[C@H]2CC[C@@H](CC(=O)O)OB2O)ccn1
Activity [24]: inactive

MEC [23]: 0.61 µg/mL
Compound: Nc1nc(CC(=O)N[C@H]2CC[C@@H](CC(=O)O)OB2O)cs1
Activity [24]: inactive

MEC [23]: 0.15 µg/mL
Compound: O=C(O)C[C@@H]1CC[C@H](NC(=O)C2CC2)B(O)O1
Activity [24]: inactive

MEC [23]: 0.3 µg/mL
Compound: O=C(O)C[C@@H]1CC[C@H](NC(=O)CCc2ccccc2)B(O)O1
Activity [24]: inactive

MEC [23]: 0.15 µg/mL
Compound: O=C(O)C[C@@H]1CC[C@H](NC(=O)C[C@H]2CCCCN2)B(O)O1
Activity [24]: inactive

MEC [23]: 0.15 µg/mL
Compound: O=C(O)C[C@@H]1CC[C@H](NC(=O)Cc2ccccc2)B(O)O1
Activity [24]: inactive

MEC [23]: 0.15 µg/mL
Compound: O=C(O)C[C@@H]1CC[C@H](NC(=O)Cc2ccccn2)B(O)O1
Activity [24]: inactive

MEC [23]: 0.15 µg/mL
Compound: O=C(O)C[C@@H]1CC[C@H](NC(=O)Cc2cccnc2)B(O)O1
Activity [24]: inactive

MEC [23]: 0.15 µg/mL
Compound: O=C(O)C[C@@H]1CC[C@H](NC(=O)Cc2ccncc2)B(O)O1
Activity [24]: inactive

Second part, the compound before the results:

Compound: C[C@@H](O)[C@H]1C(=O)N2C(C(=O)O)=C(S[C@@H]3CN[C@H](C(=O)Nc4cccc(C(=O)O)c4)C3)[C@H](C)[C@H]12
MIC [1]: 8 µg/mL (≈ 16.8 µM) | MIC [2]: > 64 µg/mL | MIC [3]: 32 µg/mL (≈ 67.3 µM) | MIC [4]: 16 µg/mL (≈ 33.6 µM) | MIC [5]: 16 µg/mL (≈ 33.6 µM) | MIC [6]: 32 µg/mL (≈ 67.3 µM) | MIC [7]: 8 µg/mL (≈ 16.8 µM) | MIC [8]: 32 µg/mL (≈ 67.3 µM) | MIC [9]: 4 µg/mL (≈ 8.41 µM) | MIC [10]: 16 µg/mL (≈ 33.6 µM) | MIC [11]: > 64 µg/mL

Compound: CO/N=C(\C(=O)N[C@@H]1C(=O)N2C(C(=O)[O-])=C(C[N+]3(C)CCCC3)CS[C@H]12)c1csc(N)n1
MIC [12]: > 64 µg/mL | MIC [13]: 64 µg/mL (≈ 133 µM) | MIC [14]: 2 µg/mL (≈ 4.16 µM) | MIC [15]: 4 µg/mL (≈ 8.32 µM) | MIC [16]: 8 µg/mL (≈ 16.6 µM) | MIC [17]: > 64 µg/mL | MIC [18]: > 64 µg/mL | MIC [19]: 64 µg/mL (≈ 133 µM) | MIC [20]: 8 µg/mL (≈ 16.6 µM)

Compound: CC(=O)NC(Cc1cccc(C(=O)O)c1)B(O)O (stereo not drawn)
Ki [21]: 0.11 µM

Compound: O=C(Cc1ccccc1)NC(Cc1cccc(C(=O)O)c1)B(O)O (stereo not drawn)
Ki [22]: 0.006 µM

Compound: CC(=O)NC(Cc1cccc(C(=O)O)c1O)B(O)O (stereo not drawn)
Ki [22]: 0.013 µM

Compound: N[C@H](C(=O)N[C@H]1CC[C@@H](CC(=O)O)OB1O)c1ccccc1
MEC [23]: 0.3 µg/mL | Activity [24]: inactive

Compound: O=C(O)C[C@@H]1CC[C@H](NC(=O)C(O)c2ccccc2)B(O)O1 (stereo partly drawn)
MEC [23]: 0.61 µg/mL | Activity [24]: inactive

Compound: O=C(O)C[C@@H]1CC[C@H](NC(=O)Cc2cccc(O)c2)B(O)O1
MEC [23]: 1.25 µg/mL | Activity [24]: inactive

Compound: O=C(O)C[C@@H]1CC[C@H](NC(=O)Cc2ccccc2O)B(O)O1
MEC [23]: 0.16 µg/mL | Activity [24]: inactive

Compound: O=C(O)C[C@@H]1CC[C@H](NC(=O)c2ccccc2)B(O)O1
MEC [23]: 0.3 µg/mL | Activity [24]: inactive

Compound: CO/N=C(\C(=O)N[C@H]1CC[C@@H](CC(=O)O)OB1O)c1csc(N)n1 (stereo in doubt)
MEC [23]: 1.25 µg/mL | Activity [24]: inactive

Compound: C[C@@H](O)[C@H]1C(=O)N2C(C(=O)[O-])=C(SC3Cn4cnc[n+]4C3)[C@H](C)[C@H]12 (stereo partly drawn) [BIAPENEM]
MIC [1]: 8 µg/mL (≈ 22.8 µM) | MIC [2]: 16 µg/mL (≈ 45.7 µM) | MIC [3]: 8 µg/mL (≈ 22.8 µM) | MIC [4]: 8 µg/mL (≈ 22.8 µM) | MIC [5]: 32 µg/mL (≈ 91.3 µM) | MIC [6]: 8 µg/mL (≈ 22.8 µM) | MIC [7]: 8 µg/mL (≈ 22.8 µM) | deltalog10CFU [25]: 0.88 | MIC [8]: 16 µg/mL (≈ 45.7 µM) | MIC [9]: 4 µg/mL (≈ 11.4 µM) | MIC [10]: 4 µg/mL (≈ 11.4 µM) | MIC [11]: 64 µg/mL (≈ 183 µM)

Compound: O=C(O)[C@H]1/C(=C/CO)O[C@@H]2CC(=O)N21 [CLAVULANIC ACID]
Ki [26]: ≤ 0.039 µM | Ki [27]: 0.027 µM | Ki [28]: 845 µM | Ki [29]: 41.2 µM | Ki [30]: 1110 µM | Ki [31]: 0.02 µM

Compound: C[C@@H](O)[C@H]1C(=O)N2C(C(=O)O)=C(SCCNC=N)C[C@H]12 [IMIPENEM ANHYDROUS]
MIC [1]: 8 µg/mL (≈ 26.7 µM) | MIC [2]: 16 µg/mL (≈ 53.4 µM) | MIC [3]: 8 µg/mL (≈ 26.7 µM) | MIC [4]: 4 µg/mL (≈ 13.4 µM) | MIC [5]: 32 µg/mL (≈ 107 µM) | MIC [6]: 8 µg/mL (≈ 26.7 µM) | MIC [7]: 4 µg/mL (≈ 13.4 µM) | MIC [8]: 16 µg/mL (≈ 53.4 µM) | MIC [9]: 4 µg/mL (≈ 13.4 µM) | MIC [10]: 8 µg/mL (≈ 26.7 µM) | MIC [11]: 64 µg/mL (≈ 214 µM)

Compound: C[C@@H](O)[C@H]1C(=O)N2C(C(=O)O)=C(S[C@@H]3CN[C@H](C(=O)N(C)C)C3)[C@H](C)[C@H]12 [MEROPENEM]
MIC [1]: 4 µg/mL (≈ 10.4 µM) | MIC [2]: 64 µg/mL (≈ 167 µM) | MIC [3]: 8 µg/mL (≈ 20.9 µM) | MIC [4]: 4 µg/mL (≈ 10.4 µM) | MIC [5]: 8 µg/mL (≈ 20.9 µM) | MIC [6]: 8 µg/mL (≈ 20.9 µM) | deltalog10CFU [32]: 1.41 | MIC [7]: 4 µg/mL (≈ 10.4 µM) | MIC [9]: 4 µg/mL (≈ 10.4 µM) | MIC [10]: 4 µg/mL (≈ 10.4 µM) | MIC [11]: > 64 µg/mL

Compound: C[C@]1(Cn2ccnn2)[C@H](C(=O)O)N2C(=O)C[C@H]2S1(=O)=O [TAZOBACTAM]
Ki [26]: 0.0004 µM | Ki [27]: 0.001 µM | Ki [28]: 0.71 µM | Ki [29]: 1.6 µM | Ki [30]: 1.1 µM | Ki [31]: 0.005 µM
